# ChEMBL document CHEMBL4017532, “Multifunctional Hybrid Compounds Derived from 2-(2,5-Dioxopyrrolidin-1-yl)-3-methoxypropanamides with Anticonvulsant and Antinociceptive Properties” (J Med Chem, 2017)
# The source made the active and inactive calls. No cut-off for these calls is given here.
# What was measured:
# Mus musculus [1] = test: Anticonvulsant activity in ip dosed Albino Swiss CD-1 mouse assessed as inhibition of pentylenetetrazole-induced seizures administered up to 2 hrs prior to PTZ induction measured at time to peak effect; format: functional; conditions: Swiss CD-1, ip
# Mus musculus [2] = test: Analgesic activity in Albino Swiss CD-1 mouse assessed as increase in pain response latency administered at 150 mg/kg, ip treated up to 90 mins prior to tet by hot plate assay; format: functional, organism-based
# Procedure, shortened: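 Male CD-1 mice, 18–25 g, 6–12 per group, given test agents as 1% aqueous Tween 80 suspension ip. Doses were 50, 100 or 150 mg/kg, with morphine hydrochloride at 4 mg/kg as reference. Mice were placed on the hot plate 15, 30, 45, 60 and 90 min after dosing, and latency to pain reaction was recorded.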
# Mus musculus [3] = test: Anticonvulsant activity in ip dosed Albino Swiss CD-1 mouse assessed as protection against maximal electroshock-induced seizures pretreated up to 2 hrs followed by 50 Hz current induction for […] measured at time to peak effect; format: functional; conditions: Swiss CD-1, ip
# Mus musculus [4] = test: Antinociceptive activity in Albino Swiss CD-1 mouse assessed as inhibition of capsaicin-induced nociception by measuring time spent licking injected paw at 50 mg/kg, ip administered 30 mins mins prior to capsaicin challenge measured for 5 mins relative to control; format: functional; conditions: Swiss CD-1, ip
# Procedure, shortened: (§1)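 Mice (male CD-1, 18–25 g) were pretreated ip 30 min before intraplantar capsaicin. Doses were 25, 50 or 100 mg/kg, or 100, 150 or 200 mg/kg for the reference. Vehicle was 1% Tween 80 at 10 mL/kg. Duration of nociceptive response was scored over 5 min after injection. Data are mean ± SEM of 8–10 mice, by one-way ANOVA with Dunnett's test against vehicle.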
# Cytochrome P450 3A4 = Cytochrome P450 3A4 (Homo sapiens, UniProt P08684); test: Inhibition of human CYP3A4 assessed as reduction in luciferin-PPXE conversion to D-luciferin at 12.5 to 25 uM by luminescence assay; format: ADME
# Cytochrome P450 3A4, sequence (P08684 whole entry): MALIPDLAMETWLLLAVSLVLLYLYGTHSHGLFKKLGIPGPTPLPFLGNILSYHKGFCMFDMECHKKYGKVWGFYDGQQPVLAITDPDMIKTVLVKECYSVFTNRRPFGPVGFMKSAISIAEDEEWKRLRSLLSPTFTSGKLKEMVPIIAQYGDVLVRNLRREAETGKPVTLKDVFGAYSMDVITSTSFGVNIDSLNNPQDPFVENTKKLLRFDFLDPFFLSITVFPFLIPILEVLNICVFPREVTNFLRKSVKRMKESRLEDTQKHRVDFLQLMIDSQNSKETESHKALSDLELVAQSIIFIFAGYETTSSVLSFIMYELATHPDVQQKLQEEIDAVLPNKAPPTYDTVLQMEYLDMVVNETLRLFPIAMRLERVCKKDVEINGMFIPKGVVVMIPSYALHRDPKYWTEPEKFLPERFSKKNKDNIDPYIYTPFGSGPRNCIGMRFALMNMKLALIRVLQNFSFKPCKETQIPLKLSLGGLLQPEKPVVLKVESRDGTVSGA
# Procedure, shortened: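 P450-Glo luminescence assays used recombinant human CYP3A4 or CYP2D6 with conversion of luciferin-PPXE to D-luciferin. Ketoconazole (CYP3A4) and quinidine (CYP2D6) served as reference inhibitors.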
# Mus musculus [5] = test: Antinociceptive activity in Albino Swiss CD-1 mouse assessed as inhibition of formalin-induced neurogenic pain response administered ip 30 mins before formalin injection measured up to 5 mins; format: functional; conditions: Swiss CD-1, ip
# Procedure, shortened: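 Male CD-1 mice were given test agents ip 30 min before subcutaneous intraplantar formalin. Doses were 12.5, 25 or 50 mg/kg, or 100, 150 or 200 mg/kg for the reference. Vehicle was 1% Tween 80 at 10 mL/kg. Paw licking time was recorded in phase I (0–5 min) and phase II (15–30 min). Data are mean ± SEM of 8–10 mice, by Dunnett's test. ED50 was obtained by log-probit analysis with 95% confidence limits.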
# [6] = target: Voltage-gated inwardly rectifying potassium channel KCNH2 (Homo sapiens, UniProt Q12809); test: Displacement of [3H]astemizole from human hERG expressed in HEK293 cell membrane at 200 uM after 90 mins by liquid scintillation counting; format: cell membranes; conditions: hek293, 1.5 h
# Voltage-gated inwardly rectifying potassium channel KCNH2, sequence (Q12809 whole entry): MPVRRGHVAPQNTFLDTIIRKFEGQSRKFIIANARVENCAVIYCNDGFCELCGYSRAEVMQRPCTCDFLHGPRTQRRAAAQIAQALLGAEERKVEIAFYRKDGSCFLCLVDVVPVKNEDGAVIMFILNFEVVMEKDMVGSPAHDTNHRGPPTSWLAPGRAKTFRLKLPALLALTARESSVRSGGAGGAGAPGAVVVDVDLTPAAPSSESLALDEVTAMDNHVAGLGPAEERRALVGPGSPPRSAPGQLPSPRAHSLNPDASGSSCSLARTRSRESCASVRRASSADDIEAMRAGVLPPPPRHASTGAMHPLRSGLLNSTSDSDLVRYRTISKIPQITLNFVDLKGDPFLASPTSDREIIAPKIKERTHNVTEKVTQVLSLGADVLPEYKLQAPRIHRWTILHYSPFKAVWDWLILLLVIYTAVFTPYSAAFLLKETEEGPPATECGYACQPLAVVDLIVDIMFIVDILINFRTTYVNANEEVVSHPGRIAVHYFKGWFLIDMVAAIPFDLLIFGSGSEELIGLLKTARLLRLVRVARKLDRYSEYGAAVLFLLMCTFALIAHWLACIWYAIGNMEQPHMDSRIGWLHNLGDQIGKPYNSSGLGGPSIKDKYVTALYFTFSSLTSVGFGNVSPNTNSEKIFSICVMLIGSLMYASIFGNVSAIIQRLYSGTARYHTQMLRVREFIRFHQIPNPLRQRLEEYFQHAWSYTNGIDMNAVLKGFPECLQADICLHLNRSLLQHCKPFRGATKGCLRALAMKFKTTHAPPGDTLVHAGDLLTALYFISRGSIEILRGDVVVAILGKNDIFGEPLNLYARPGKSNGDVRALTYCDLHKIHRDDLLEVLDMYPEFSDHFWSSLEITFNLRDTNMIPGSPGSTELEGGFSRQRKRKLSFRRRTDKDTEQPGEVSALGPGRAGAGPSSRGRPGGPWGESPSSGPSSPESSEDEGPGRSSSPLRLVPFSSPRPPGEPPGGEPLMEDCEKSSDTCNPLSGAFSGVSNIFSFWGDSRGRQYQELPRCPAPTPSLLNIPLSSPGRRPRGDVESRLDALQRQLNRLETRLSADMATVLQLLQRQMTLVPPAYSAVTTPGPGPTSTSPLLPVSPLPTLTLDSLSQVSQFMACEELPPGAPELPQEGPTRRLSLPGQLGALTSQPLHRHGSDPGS
# Procedure, shortened: (§2)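 Radioligand binding was run as a contract service. Percent inhibition of specific labelled-ligand binding was measured at 100 μM test compound, or 200 μM for hERG.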
# Rattus norvegicus [7] = organism: Rattus norvegicus; test: Displacement of [3H]nitrendipine from L-type calcium channel dihydropyridine binding site in rat cerebral cortex at 100 uM by liquid scintillation spectrometry; procedure, shortened: as §2
# Mus musculus [8] = organism: Mus musculus; test: Potency index, ratio of valproic acid ED50 to compound ED50 for protection against pentylenetetrazole-induced seizures in Albino Swiss CD-1 mouse; format: functional
# Mus musculus [9] = test: Antinociceptive activity in Albino Swiss CD-1 mouse assessed as inhibition of capsaicin-induced nociception by measuring time spent licking injected paw at 100 mg/kg, ip administered 30 mins mins prior to capsaicin challenge measured for 5 mins relative to control; format: functional; conditions: Swiss CD-1, ip; procedure, shortened: as §1
# Rattus norvegicus [10] = organism: Rattus norvegicus; test: Displacement of (-)-[3H](-)D 888 from L-type calcium channel verapamil binding site in rat cerebral cortex at 100 uM; procedure, shortened: as §2
# Mus musculus [11] = test: Anticonvulsant activity in ip dosed Albino Swiss CD-1 mouse assessed as protection against 32 mA current-induced seizure treated up to 2 hrs prior to 6-Hz current induction measured at time to peak effect; format: functional; conditions: Swiss CD-1, ip
compound,measurement,setting,value
COCC(C(=O)N1CCN(c2ccc(C(F)(F)F)cc2)CC1)N1C(=O)CCC1=O (configuration not stated),ED50,Mus musculus [1],123 mg/kg
same,Activity,Mus musculus [2],inactive
same,ED50,Mus musculus [3],79.5 to 83.3 mg/kg
same,inhibition in vivo at 50 mg/kg,Mus musculus [4],32.7%
same,inhibition (INH),Cytochrome P450 3A4,Not Active
same,ED50,Mus musculus [5],26 mg/kg
same,inhibition (INH),[6],Not Active
same,inhibition,Rattus norvegicus [7],inactive
same,Ratio ED50,Mus musculus [8],2
same,inhibition in vivo at 100 mg/kg,Mus musculus [9],59.3%
same,inhibition,Rattus norvegicus [10],inactive
same,ED50,Mus musculus [11],22.4 to 26.9 mg/kg
